Compound activity (PubChem BioAssay)
RAM network inh – blocks the yeast RAM network. actives 1.8% (n = 190,000). inhibition, % at 50 µM. S. cerevisiae dse1pr::URA3 reporter, 5-FOA growth OD615, 2 d; analog-sensitive cbk1-as2 kinase mutant strain. AID 868;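 active means inhibition above a set limit, 3 SD over mean compound inhibition, cut at about 8.4% in these data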;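 further: 0% = DMSO-only wells with no growth and 100% = 10 µM 1-NA-PP1 full growth; inhibition rescues growth on 5-FOA so higher OD means more RAM inhibition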
Yeast life ext – extends the lifespan of yeast. AID 775. S. cerevisiae growth with nicotinamide, OD615; deaD strain in restrictive glucose medium. inhibition of the nicotinamide effect, % at 10 µM. actives 0.68% (n = 130,000);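 active means inhibition above a set limit, placed 3 SD over the median of all compounds, cut at about 26% in these data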;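 further: 0% = nicotinamide-treated wells and 100% = cells grown without nicotinamide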
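System: Modified budding yeast, DeaD strain | Buffer or medium: Restrictive glucose medium | Also added: 1.5 mM nicotinamide | Doses: 10 µM single point, 0.25% DMSO | Schedule: 48 h compound exposure at 30 °C, humidified | Detection: Absorbance at 615 nm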
Measles CPE – protection of cells from measles virus; Measles virus-infected cells, CPE protection, absorbance; protection (pct of control), % at 4 µM; actives 1.5% (n = 140,000); in the data active means protection mostly above about 24%, no sharp cut-off; inactive means mostly below about 26%
sdo1 growth – sdo1-depleted yeast growth rescue; S. cerevisiae sdo1-depleted JHY4D growth rescue, OD600 30 h; hits give high values; pdr5 snq2 efflux-pump mutant strain; z-score at 10 µM; actives 0.21% (n = 140,000); AID 817;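 active means z-score above 3 at both the 24 hr and the 30 hr optical density reads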;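 further: z-score against mean and SD of all compound wells on the same plate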
BB579 growth dn – chemicals that inhibit yeast BB579 growth in restrictive medium (lifespan-shortening candidates). S. cerevisiae BB579 growth, OD615, 48 h. inhibition, % at 10 µM. actives 0.51% (n = 140,000);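 active means inhibition above a set limit, 3 SD over the mean compound inhibition, cut at about 44% in these data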
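Test system: DeaD yeast strain BB579 / Buffer or medium: restrictive glucose-based CSMM-D medium / Doses: single 10 µM dose / Schedule: 4 h cell preincubation, 48 h compound exposure, 30 °C humidified / Technique: culture absorbance at 615 nm / Controls: amphotericin B positive control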
Starred values were filed as active, the others as inactive; . = no result shown; [ ] = dose if it differs, or a comment. This is a sample that favours compounds with a hit; in the whole collection about 3.8% have one here.

SMILES	RAM network inh	Yeast life ext	Measles CPE	sdo1 growth	BB579 growth dn
O=C(Nc1ccccn1)C(F)(F)C(F)(F)C(F)(F)C(F)(F)C(=O)Nc1ccccn1	3	9	10	0.71	-6
CCCCC(CC)Cn1c2nc3ccccc3nc2c2c(=N)oc(C)nc21 (centres undefined)	2	94*	4	-1.6	-50
CC(C)CC(=O)OC1C(N2CCOCC2)c2c(ccc(/C=C/C(=O)N3CCOCC3)c2O)OC1(C)C (centres undefined)	1	1	14	0.32	-20
O=C(COC(=O)c1ccncc1)c1ccc(Cl)c(Cl)c1	2	.	.	.	.
Cc1ccc2nc(/C(C#N)=C\c3ccc([N+](=O)[O-])o3)[nH]c2c1	-1	-22	1	-2.2	99*
CC(C)Cc1cc(C(=O)O)n[nH]1	3	-6	19*	0.27	-17
CCCC(=O)c1c[nH]c(C(=O)N2CCOCC2)c1	2	.	.	.	.
Cc1cc(C)cc(-n2c(SCC(=O)NCc3ccco3)nc3ccccc3c2=O)c1	3	56*	3	-1.1	-41
Cc1nnc(SCc2ccccc2)nc1/C=C/NOCc1ccc(Cl)cc1Cl	8.5*	11	4	1.3	-14
O=C(NCc1ccco1)C(c1ccccc1)N(CC1CCCO1)C(=O)Cn1nnc2ccccc21 (centres undefined)	2	-10	2	-0.12[4.7 µM]	-56
O=C(CCCCCn1c(SCc2ccncc2)nc2ccccc2c1=O)NCc1ccco1	1	1	14	-0.58	-35
CCOC(=O)C(NCCCCl)c1ccccc1 (centres undefined)	1	-6	6	0.09	15
O=C(Oc1ccc(Cl)c2cccnc12)c1ccco1	0	-18	10	-2.8	96*
C=C(C)c1cccc(C(C)(C)NC(=O)Nc2ccc(Cl)cn2)c1	11*	-2	25	-1.3	-35
Cc1snc(S(=O)(=O)Cc2ccccc2Cl)c1C#N	0	-23	4	1	-41
CC(C)(C)NC(=O)C(c1cccs1)N(C(=O)c1csnn1)c1ccccc1F (centres undefined)	1	.	.	.	.
O=C(O)c1ccccc1Nc1ccccc1C(=O)O	4	-13	4	0.22	-7
O=C(COC(=O)C(Cc1ccccc1)NC(=O)c1ccccc1)c1ccccc1 (centres undefined)	6	9	7	-0.46	-40
Cc1cc2ccccc2c(=O)[nH]1	1	-14	26	1.6	-20
CC(C)CC(c1nnnn1C1CCCC1)N1CCN(c2ccccc2F)CC1 (centres undefined)	-2	-19	42*	-2.1	0
CCCn1c(C)cc(/C=C(\C#N)C(=O)OCC(=O)Nc2cccc(OC)c2)c1C	8.9*	-2	8	-0.34	-82
Cc1cc(C)c2c(c1)cc(C)c1nnc(SCC(=O)Nc3ccc(S(=O)(=O)N4CCCCC4)cc3)n12	2	-1	50*	-0.3	-9
COc1ccccc1C(=O)Nc1sc2c(c1C(=O)NCc1ccco1)CCCC2	2	-7	8	0.41	-40
Cc1ccc(N2C(=O)CC(NNc3nc4ccccc4s3)C2=O)cc1 (centres undefined)	7	9	48*	-0.03	-29
CCN1CCN(C(c2ccc(OC)cc2)c2nnnn2Cc2ccc3c(c2)OCO3)CC1 (centres undefined)	1	.	.	.	.
SMILES	RAM network inh	Yeast life ext	Measles CPE	sdo1 growth	BB579 growth dn
COc1ccc(NC(=O)COc2ccc(/C=N/O)cc2OC)cc1	0	.	.	.	.
COc1ccc(N2C(=O)CSC(c3ccccc3)C2=O)cc1 (centres undefined)	1	.	.	.	.
N#Cc1c(-c2c(Cl)cccc2Cl)noc1/C=C/Nc1ccc(C(=O)O)cc1	8.6*	.	.	.	.
O=C(OCc1cccc2ccccc12)C1CC(=O)N(c2ccccc2)C1 (centres undefined)	11*	-6	14	-0.71	-34
COC(=O)N/N=C/c1sc(N2CCCCC2)nc1-c1cccs1	6	.	.	.	.
Cc1ccc(S(=O)(=O)n2[nH]c(=O)c(CCO)c2C)cc1	2	.	.	.	.
Nc1c(C(=O)Nc2ccccc2F)sc2nc(-c3ccco3)ccc12	9.2*	-1	.	0.01	-73
COc1ccc(-c2[nH]n(-c3ccc([N+](=O)[O-])cc3)c(=O)c2C=NCc2ccccc2)cc1	6	-1	10	-0.37	-58
O=C1C(=C(c2ccccc2)c2ccccc2)Nc2ccccc21	0	5	30	-1.9	-18
CCOC(=O)c1cc(C(=O)c2cccs2)n2ccc(C(C)=O)cc12	8.5*	-8	3	-2.5	-40
O=C(CNc1cccc2ccccc12)N/N=C/c1ccc(C(=O)O)cc1	11*	-4	15	0.64	-19
Cc1ccc(S(=O)(=O)N(C)C)cc1NC(=O)c1cncc(Br)c1	3	-2	16	-1.6	-14
CCSc1nnc(NC(=O)CSc2nc(C)cc(C)n2)s1	2	36*	14	-0.02	-39
Cc1nc2cc3ccccc3cc2c(=O)[nH]1	-1	-16	24	0.55	45*
O=C(COC(=O)/C=C/c1ccc(Cl)cc1Cl)NCCC1=CCCCC1	1	-5	19	0.12	-12
COc1cc(/C=C/C(=O)C2C(=O)C=C(C)OC2=O)cc(OC)c1O (centres undefined)	1	64*	10	-0.3	-9
CCNC(=S)NNC(=O)C1CCCCC1	2	36	28*	1.4	-52
COc1ccc(C(=O)Nc2ccc(OCc3ccccc3)cc2)cc1[N+](=O)[O-]	1	60*	5	-0.43	9
Cc1nc2nc3c(c(=O)n2[nH]1)CCCC3	1	-19	29*	2.4	-50
Cc1ccc(/C([O-])=C(/C(=S)Nc2ccc(SC(F)F)cc2)[n+]2ccccc2)cc1[N+](=O)[O-]	4	.	.	.	.
CCOCc1c(C(=O)NC2=Nc3ccccc3NC(CC)=C2C(=O)OCC)oc2ccccc12	10*	.	.	.	.
Cc1ccc(NC(=S)NNC(=O)c2nnn(-c3ccccc3)c2C)cc1	1	0	2	0.95	-45
CCSc1nc2ccccc2n1C(=O)/C=C/c1ccc(OC)c(OC)c1	10*	6	0	-0.46	-40
CC(=O)Nc1ccc(/C=N/OCC(=O)Nc2ccc(C)cc2)cc1	5	7	38*	0.09	-38
Cn1c(NC(=O)c2ccc(Br)o2)cc(=O)n(C)c1=O	-1	2	7	0.57	1
O=C(NCc1ccccc1)C1=C[C@H](c2csc3ccccc23)C[C@H](OCCCCO)O1	11*	.	.	.	.
CC(C)Sc1nc2[nH]ncc2c(=O)[nH]1	1	.	.	.	.
Cc1ccnc(NC(=O)CCC(=O)N(CC(=O)NC2CCCCC2)Cc2cccs2)c1	1	.	.	.	.
O=C(NNC(=O)c1cc(OCC(F)(F)F)ccc1OCC(F)(F)F)c1cccc(C(F)(F)F)c1	6	-23	78*	0.23	-29
